KCNQ1 inh – human KCNQ1 channel inhibition | CHO-K1 KCNQ1, FluxOR thallium flux fluorescence; stronger effect = higher value | B-score at 10 µM | P51787 | hit rate 1.3% among 310,000;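 active = compounds whose thallium flux B-score, printed positive for inhibition, exceeds three library SD while starting fluorescence stays within three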;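 note: channel opened by potassium depolarization with thallium stimulus after 20 min compound exposure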
KCNQ1 pot – potentiators or activators of human KCNQ1 potassium channel | P51787 | B-score at 10 µM | AID 2648 | CHO-K1 KCNQ1, thallium flux FluxOR fluorescence; stronger effect = higher value | hit rate 0.35% among 310,000;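 active = fluorescence ratio B-score, a plate-corrected score, at least three library SD, with initial intensity B-score within 5 SD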
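Assay system: stable KCNQ1 CHO-K1 line; medium: assay buffer, equal DMSO in all wells; timing: 90 min dye loading and 20 min compound exposure, both at room temperature; technique: kinetic FluxOR thallium fluorescence, 10-s 1-Hz baseline, 110-s post-stimulus read; read-out basis: B score of baseline-normalized fluorescence ratio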
KCNK3 inh – human KCNK3 channel inhibition, primary screen; O14649; CHO-KCNK3 thallium flux, FluxOR fluorescence; stronger effect = lower value; B-score at 10 µM; hit rate 0.84% among 340,000; AID 602410;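 active = B-score under library mean minus 4 SD, starting fluorescence ratio at most library mean plus 5 SD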;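 note: more negative B-score means stronger inhibition of thallium flux through KCNK3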
KCNK9 block – human KCNK9 channel inhibition | Q9NPC2 | HEK293 KCNK9, FluxOR thallium flux fluorescence; stronger effect = lower value | B-score at 10 µM | hit rate 1.2% among 310,000 | AID 488922;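 active = ratio B-score over 3 SD below the library mean, with starting fluorescence within 5 SD of its mean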;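 note: negative B-score means less thallium flux so channel inhibition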
Kir21 inh – blocks the mouse Kir2.1 inward-rectifier potassium channel; HEK293-Kir2.1, FluxOR thallium flux fluorescence; stronger effect = lower value; B-score at 10 µM; hit rate 0.85% among 310,000;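 active = fluorescence ratio B-score at or below minus 3 SD of library scores, with starting-brightness B-score within 2 SD, cut at about -4.2 in these data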;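 note: channel flux triggered by added potassium and thallium sulfate stimulus; B-score of peak minus minimum fluorescence over baseline after thallium stimulus; more negative B-score means stronger Kir2.1 block with less thallium influx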
hERG rescue – hERG (human) protection from proarrhythmic block; Q12809; CHO-hERG, FluxOR thallium flux, dofetilide IC70 present; activation (rescue from dofetilide block), less the hit threshold, % at 10 µM; hit rate 0.51% among 310,000; AID 1511;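 active = activation above the mean of controls blocked by dofetilide plus 5 SD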;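 note: thallium influx through hERG after potassium depolarization seen as dye fluorescence rise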
KCNQ1 block val – confirmation of human KCNQ1 potassium channel inhibitors | shares compounds with KCNQ1 inh | KCNQ1 cell line, FluxOR thallium flux fluorescence | inhibition, % at 10 µM | hit rate 93% among 1,600;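 active = primary screen active, with duplicate mean exceeding buffer control mean plus 3 SD of buffer wells, cut at about 28% in these data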
CHO KCNQ1 ctr – activity in parental CHO cells lacking KCNQ1; shares compounds with KCNQ1 inh; parental CHO-K1, FluxOR thallium flux fluorescence ratio; stronger effect = lower value; zero means no signal rise above baseline; fluorescence ratio (Tl flux) at 10 µM; hit rate 21% among 1,600; AID 588366;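 active = mean of duplicate thallium-flux fluorescence ratios in parental host cells more than 5 SD below the buffer control mean, cut at about 0.38 in these data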;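 note: ratio is peak minus minimum fluorescence divided by baseline fluorescence; actives read low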
KCNQ1 ephys val – human KCNQ1 inhibition validated by electrophysiology; calls only at 10 µM; shares compounds with KCNQ1 inh; KCNQ1-CHO cells, automated patch clamp current; hit rate 20% among 490; AID 624120;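 active = KCNQ1 current drop exceeding 3 SD of negative control wells, seen in both duplicate runs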;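 note: steady state current during a 2 s step from -80 to +40 mV; negative values mean current inhibition and positive values mean potentiation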
KCNQ2 inh – rat KCNQ2 inhibition in KCNQ1 inhibitor specificity screen. shares compounds with KCNQ1 inh. KCNQ2 cells, FluxOR thallium flux fluorescence. inhibition, % at 10 µM. hit rate 71% among 1,600;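 active = mean percent inhibition of the KCNQ2 thallium signal more than 5 SD above the buffer-only control wells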;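 note: KCNQ2 expressed in CHO cells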
KCNQ1-KCNE1 inh – KCNQ1 inhibitor that also blocks human KCNQ1/KCNE1 channel | KCNQ1/KCNE1 cells, FluxOR thallium flux fluorescence | hit rate 77% among 1,600 | shares compounds with KCNQ1 inh | inhibition, % at 10 µM;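 active = mean percent inhibition of duplicate wells above the buffer-only control mean plus 3 SD of those controls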
Of the large screens only hits and unclear results are named; the others gave an inactive call (follow-up assays come after a bar, where shown). Compounds with a hit are over-represented: about 3.7% of the library has one in this group of screens.

CC(C)(Cc1ccc(O)cc1)NC(=O)SCc1ccccc1	KCNQ1 inh 7 | KCNQ1 block val 50.0 | CHO KCNQ1 ctr inactive | KCNQ2 inh inactive | KCNQ1-KCNE1 inh 78.5%
O=C1CC(=O)Nc2cc(S(=O)(=O)N3CCN(c4ccc([N+](=O)[O-])cc4)CC3)ccc2N1	none
CCN1CCN(CCNC(=O)c2ccc3nc(-c4cccc(C)c4)c(-c4cccc(C)c4)nc3c2)CC1	KCNQ1 inh 8 | KCNQ1 block val 76 | CHO KCNQ1 ctr 0.32 | KCNQ2 inh 91% | KCNQ1-KCNE1 inh 162%
C=CCNc1nc2ccccc2nc1NS(=O)(=O)c1ccc(Br)cc1	KCNQ1 inh 7 | KCNQ1 block val 70 | CHO KCNQ1 ctr inactive | KCNQ2 inh 59% | KCNQ1-KCNE1 inh inactive
COc1ccc(-c2nc(N3CCCCCC3)sc2C(=O)c2ccccc2)cc1	KCNQ1 inh 7 | KCNQ1 block val 55.5 | CHO KCNQ1 ctr inactive | KCNQ2 inh 105.0% | KCNQ1-KCNE1 inh 86.0%
O=C(CS(=O)(=O)c1ccccc1)Nc1ccc(Cl)cn1	none
CCOc1ncccc1C(=O)Nc1cccc(S(=O)(=O)N2CCOCC2)c1	none (no result: KCNQ1 inh, KCNQ1 pot, KCNK9 block, Kir21 inh, hERG rescue)
CCOc1ccccc1N1CCN(S(=O)(=O)c2ccc3c4c(cccc24)C(=O)N3)CC1	KCNQ1 inh 7 | KCNQ1 block val 69.0 | CHO KCNQ1 ctr inactive | KCNQ2 inh inactive | KCNQ1-KCNE1 inh 79.0%
Cn1c2c(c(=O)n(C)c1=O)C(C(F)(F)F)(C(F)(F)F)N=C(c1ccc(Cl)cc1)N2	KCNQ1 inh 7 | KCNQ1 block val 62.0 | CHO KCNQ1 ctr inactive | KCNQ2 inh inactive | KCNQ1-KCNE1 inh inactive
CC(N=c1ccccn1C(=O)Nc1ccc(Cl)cc1)c1ccco1 (stereo unspecified)	KCNQ1 inh 10 (no result: KCNK3 inh) | KCNQ1 block val 62 | CHO KCNQ1 ctr inactive | KCNQ2 inh 61% | KCNQ1-KCNE1 inh inactive
CCOc1ccc(NC(=O)Nc2nc(SCC)ns2)cc1	KCNQ1 inh 10 | KCNQ1 block val 80.0 | CHO KCNQ1 ctr inactive | KCNQ2 inh inactive | KCNQ1-KCNE1 inh 35.5%
CCc1c(C#N)c(SCCC(=O)Nc2ccc(F)cc2)nc2c1C(=O)CC(C)(C)C2	KCNQ1 inh 12 | KCNQ1 block val 129.5 | CHO KCNQ1 ctr 0.379 | KCNQ2 inh 98.3% | KCNQ1-KCNE1 inh 160.0%
CC1CCN(S(=O)(=O)c2nnc(NC(=O)c3cccc(Cl)c3)s2)CC1	KCNQ1 inh 9 | KCNQ1 block val 31.5 | CHO KCNQ1 ctr inactive | KCNQ2 inh inactive | KCNQ1-KCNE1 inh inactive
CCOC(=O)c1c(NC(=O)C(C)Sc2cccc[n+]2[O-])sc2c1CCN(Cc1ccccc1)C2 (stereo unspecified)	none (no result: KCNQ1 inh, KCNQ1 pot, KCNK9 block, Kir21 inh, hERG rescue)
Fc1ccc(NC(=S)NCc2cccs2)cc1	KCNQ1 inh 6 | KCNQ1 block val inactive | CHO KCNQ1 ctr inactive | KCNQ2 inh inactive | KCNQ1-KCNE1 inh 48%
Cc1ccc(CN(C)CC(=O)Nc2ccc3c(c2)CCC3)cc1	KCNQ1 inh 6 | KCNQ1 block val 83.0 | CHO KCNQ1 ctr inactive | KCNQ2 inh 86.3% | KCNQ1-KCNE1 inh 89.5%
COc1ccc(/C=C/CN2CCC(n3nccc3NC(=O)C3CCCC3)CC2)cc1	none
O=C(Nc1ccc(N2CCOCC2)c(Cl)c1)c1ccccc1Cl	none
Cc1ccc(S(=O)(=O)c2cc3c(=O)n4ccccc4nc3n(CCc3ccccc3)c2=N)cc1	KCNQ1 inh 6 | KCNQ1 block val 100.5 | CHO KCNQ1 ctr 0.36 | KCNQ2 inh 118.0% | KCNQ1-KCNE1 inh 140.5%
CCOc1ccc2[nH]c3c(NCC(C)C)ncnc3c2c1	KCNQ1 inh 6 | KCNQ1 block val 69 | CHO KCNQ1 ctr inactive | KCNQ2 inh 94% | KCNQ1-KCNE1 inh 70%
Cc1cc(C)nc(SCCCNCc2c(F)cccc2Cl)n1	none
O=S(=O)(Nc1nc2ccccc2nc1Cl)c1cccc(C(F)(F)F)c1	KCNQ1 inh 7 | KCNQ1 block val 42.0 | CHO KCNQ1 ctr inactive | KCNQ2 inh 62.7% | KCNQ1-KCNE1 inh 34.5%
COCCNC(=O)Cn1nc(-c2ccccc2C)ccc1=O	none
COc1ccc(CN2C(=O)c3ccccc3C2=O)cc1	none
COc1cc(N)c2ncsc2c1	none (no result: KCNQ1 inh, KCNQ1 pot, KCNK9 block, Kir21 inh, hERG rescue)
O=C(NC1CCCCC1)C(c1ccco1)N(Cc1ccco1)C(=O)c1ccco1 (stereo unspecified)	KCNQ1 inh 7 | KCNQ1 block val 96 | CHO KCNQ1 ctr inactive | KCNQ1 ephys val active | KCNQ2 inh 70% | KCNQ1-KCNE1 inh 112%
CCn1c(=N)c(S(=O)(=O)c2ccc(C)cc2)cc2c(=O)n3ccccc3nc21	none (no result: KCNK3 inh)
CC(=O)Nc1ccc2nc(C3CC3)n(Cc3ccc(Cl)cc3)c(=O)c2c1	none
Cc1ccc(SCCNS(=O)(=O)c2ccc(F)cc2)cc1	KCNQ1 inh 7 | KCNQ1 block val 47 | CHO KCNQ1 ctr inactive | KCNQ2 inh 62% | KCNQ1-KCNE1 inh 50%
CCCCCCOc1ccc(/C(C)=N/NC2=NCCN2)cc1[N+](=O)[O-]	none
c1ccc(-c2nc(N3CCCCC3)nc3ccccc23)cc1	KCNQ1 inh 7 | KCNQ1 block val 118 | CHO KCNQ1 ctr inactive | KCNQ1 ephys val inactive | KCNQ2 inh 113% | KCNQ1-KCNE1 inh 174%
CN1c2ccccc2C(C)(C)C12C=Cc1cc(O)ccc1O2 (stereo unspecified)	KCNQ1 inh 9 | KCNQ1 block val 132 | CHO KCNQ1 ctr 0.36 | KCNQ2 inh 128% | KCNQ1-KCNE1 inh 168%
O=C(Nc1ccc(OC(F)(F)F)cc1)Nc1cccnc1	KCNQ1 inh 6 | KCNQ1 block val 40 | CHO KCNQ1 ctr inactive | KCNQ2 inh inactive | KCNQ1-KCNE1 inh inactive
Fc1ccc(NC(=S)Nc2cccnc2)cc1Cl	KCNQ1 inh 8 | KCNQ1 block val 66 | CHO KCNQ1 ctr inactive | KCNQ2 inh inactive | KCNQ1-KCNE1 inh 34%
Cc1cc(C)n(-c2ccc(C(=O)Nc3cccc(S(=O)(=O)N(C)C)c3)cc2)n1	none
